# Screening results as filed in PubChem.
# MrgX1 allo act – positive allosteric modulators of MrgX1, primary screen, HEK293 cells, Fluo-4 calcium flux | B-score at 10 µM | Mas-related G-protein coupled receptor member X1 (Homo sapiens), Q96LB2 | hit rate 0.63% among 310,000 | FDSS; hits give high values;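 active = plate-corrected calcium response at least 3 library SD above typical, normal starting fluorescence, not activating the receptor alone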;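 note: compound read alongside a low EC10 to EC30 dose of BAM8-22 agonist; peak minus trough fluorescence over baseline measured at the second addition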
# Target sequence (Q96LB2 whole entry, looked up): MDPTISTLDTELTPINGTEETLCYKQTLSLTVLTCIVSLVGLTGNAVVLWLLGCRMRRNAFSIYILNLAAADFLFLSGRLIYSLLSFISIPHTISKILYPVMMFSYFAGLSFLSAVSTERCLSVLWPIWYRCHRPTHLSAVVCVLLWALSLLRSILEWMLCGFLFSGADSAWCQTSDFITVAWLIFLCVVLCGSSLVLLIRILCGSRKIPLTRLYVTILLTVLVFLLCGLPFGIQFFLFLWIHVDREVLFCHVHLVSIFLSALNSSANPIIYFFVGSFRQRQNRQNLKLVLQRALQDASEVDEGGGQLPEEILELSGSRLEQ
# RGS4 inh – RGS4 inhibitors, primary screen, cell-based, HEK293 M3R inducible RGS4, calcium flux; Regulator of G-protein signaling 4 (Homo sapiens), P49798; Fluo-4 calcium flux; hits give high values; triggered by carbachol at its EC20; B-score at 10 µM; hit rate 0.45% among 310,000;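 active = B-score, a plate-corrected calcium signal, over three deviations above library mean, with baseline fluorescence within five deviations of library mean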;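 note: RGS4 expression induced by doxycycline in cells with stable M3 receptor; B-score is computed from the integrated fluorescence ratio over baseline after carbachol; higher B-score means a larger calcium signal and so more RGS4 inhibition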
# Target sequence (P49798 whole entry, looked up): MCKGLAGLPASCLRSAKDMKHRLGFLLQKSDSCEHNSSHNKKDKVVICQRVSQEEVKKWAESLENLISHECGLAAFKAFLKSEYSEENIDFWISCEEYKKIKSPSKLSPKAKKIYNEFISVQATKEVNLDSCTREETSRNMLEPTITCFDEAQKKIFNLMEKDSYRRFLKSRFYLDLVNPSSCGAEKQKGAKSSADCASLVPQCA
# RGS4 pot – RGS4 potentiators or activators, primary screen, cell-based, HEK293 M3R inducible RGS4, calcium flux; B-score at 10 µM; carbachol calcium flux Fluo4; hits give low values; hit rate 0.92% among 310,000;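 active = B-score of the integrated calcium signal more than 4 SD below the library mean, with starting fluorescence not abnormally high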;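 note: negative B-score means reduced calcium response which marks RGS4 activation or potentiation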
#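 Reagent: ECmax carbachol challenge; Test system: M3R-expressing HEK293 line, RGS4 induced by doxycycline; Schedule: overnight RGS4 induction, 30 min dye load 37 °C, 20 min compound RT; Detection: calcium dye Fluo4 fluorescence; Read-out: Agonist-evoked peak-minus-minimum fluorescence over baseline, integrated ratio, B score.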
# Lipid droplet – inhibitors of hepatocyte lipid droplet formation, primary screen, imaging, high-throughput imaging, BODIPY stain; inhibition, % at 6.5 µM; AID 1656, 2009; hit rate 0.4% among 240,000; AML12 mouse hepatocytes, oleate lipid droplets;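 active = lipid droplet intensity inhibited by at least 50%, with more than 500 cells counted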
#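 Assay system: AML12 hepatocytes (mouse); Probe or stimulus: oleic acid at 100 µM to induce lipid droplet formation; Dosing: compound at 6.5 µM only; Schedule: compound with oleate, overnight; Detection: fluorescence imaging, 20x objective, two fields per well; Measure: % inhibition of lipid droplet signal.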
# MrgX1 ag – agonists of human MrgX1 receptor, primary screen, HEK293 cells, Fluo-4 calcium flux; Mas-related G-protein coupled receptor member X1 (Homo sapiens), Q96LB2; Fluo-4 calcium fluorescence, agonist mode; hits give high values; B-score at 10 µM; hit rate 0.44% among 310,000; AID 588627, 2011;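 active = calcium response B-score plate-corrected fluorescence ratio at least 3 library SD, with starting fluorescence B-score inside 5 SD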
#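 System – MrgX1-expressing HEK293 cells · Incubation – cells plated overnight, dye loaded 0.5 h 37 °C, 0.5 h room temperature · Technique – kinetic Fluo-4 NW fluorescence of intracellular calcium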
# MrgX1 antagonist – antagonists of human MrgX1 receptor, primary screen, HEK293 cells, Fluo-4 calcium flux; Mas-related G-protein coupled receptor member X1 (Homo sapiens), Q96LB2; B-score at 10 µM; hit rate 1.3% among 310,000; BAM8-22 antagonism; hits give low values; AID 588676, 2011;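 active = calcium-response B-score plate-corrected more than 3 library SD below zero, starting fluorescence within 5 deviations, no agonist response on first addition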;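 note: peak minus trough fluorescence over baseline after final BAM8-22 challenge near maximal dose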
# Hits are given with their value; . = inactive; / = no result given. Rows were chosen to be rich in hits. Some 3.8% of all compounds tested hit in one or more screens of this group.
SMILES,MrgX1 allo act,RGS4 inh,RGS4 pot,Lipid droplet,MrgX1 ag,MrgX1 antagonist
COC(=O)C(CC(=O)c1ccc(Br)cc1)n1ccnc1 (configuration not stated),/,6.64,.,.,/,/
CCc1ccc(Nc2n[n+](-c3ccccc3)c(-c3ccc(N(CC)CC)cc3)s2)cc1,.,.,.,.,45,.
CC1=NN(C(N)=S)C(=O)C1N=Nc1cccc2ccccc12 (configuration not stated),.,.,.,.,.,.
Cc1ccccc1-c1ccc(C(=O)NCc2ccccc2)o1,.,.,.,.,.,.
CCN(CC)CCNC(=O)CCc1c(C)nc2c(c(C)nn2-c2ccc(C)c(C)c2)c1C,.,.,-7,.,.,.
COc1cccc(CN2CC(C(=O)NCc3cccc(N4CCCC4)c3)CCC2=O)c1 (configuration not stated),.,.,.,.,.,.
CCCCn1c(=O)nc2n(-c3ccccc3)c3ccccc3cc-2c1=O,.,.,-9.7,/,.,.
CCCCN(C(=O)c1cccc(S(=O)(=O)N2CCN(Cc3ccccc3)CC2)c1)c1ccccc1,.,.,.,.,.,-4.7
COC(=O)N1CCCc2cc(C)ccc21,.,.,.,.,.,.
Cc1c(Br)c([N+](=O)[O-])nn1C(C)C(=O)N1CCc2ccccc2C1 (configuration not stated),.,.,-9.3,.,.,.
Cc1[nH]c2ccccc2c1C(=O)CN1CCN(C2CCCCC2)CC1,/,/,/,.,/,/
COC1=C(Nc2ccccc2)C(=O)c2ccccc2C1=O,10,.,.,.,.,.
C=CCOc1ccccc1/C=c1\sc2nc(=O)c(C)nn2c1=O,.,.,.,.,28.3,.
COc1cccc(NC(=O)C(c2ccccc2)N2CCCCC2)c1 (configuration not stated),.,.,-7,.,.,.
CSc1ccc(/C=C2/C(=N)N3N=C(CC(=O)N4CCCC4)SC3=NC2=O)cc1,.,.,.,.,31,.
O=C(NC1CCN(C(=O)c2cccs2)CC1)c1ccccc1,.,.,.,.,.,.
COc1cc2ccccc2cc1C(=O)OCC(=O)N(CC(C)C)c1c(N)n(Cc2ccccc2)c(=O)[nH]c1=O,.,.,.,/,.,.
CCOc1ccc(-c2nonc2NC(=O)c2ccco2)cc1OCC,.,.,.,.,.,.
Cc1cccn2c(=O)c3cc(C#N)c(=NC(=O)c4ccccc4)n(Cc4ccco4)c3nc12,.,.,.,/,.,-4.87
O=S(=O)(c1ccc(Br)cc1)N1CCCN(Cc2ccccc2F)CC1,.,.,-7.4,.,.,.
C/C(N)=C(/C#N)C(=O)COC(=O)c1cc2c(s1)CCCC2,.,.,.,.,.,.
CCOC(=O)c1cnn2c(C(F)(F)F)cc(-c3ccccc3)nc12,.,.,.,/,.,.
CC(=O)/C(N=Nc1cc2c(c([N+](=O)[O-])c1C)C(C)(C)CC2(C)C)=C(\C)O,9.4,.,.,.,.,.
CCN(CC)CCCNC(=O)C1c2ccccc2Oc2ccccc21,.,.,-7.3,/,.,.
O=C(NC(=S)Nc1ccccn1)c1cncc(Br)c1,.,.,.,.,.,.
SMILES,MrgX1 allo act,RGS4 inh,RGS4 pot,Lipid droplet,MrgX1 ag,MrgX1 antagonist
COc1c(CC=C(C)C)cc(C2CC(=O)c3c(O)cc(O)cc3O2)cc1CC=C(C)C (configuration not stated),.,.,-8.3,.,.,.
Cc1nn(CCC(=O)O)c2nc(-c3cccnc3)cc(C(F)(F)F)c12,.,.,.,/,.,.
NC(=O)C1CCN(CC(=O)N2N=CCC2c2ccccc2)CC1 (configuration not stated),.,.,.,.,.,-5.8
COc1ccccc1CNN,8,.,.,.,.,.
Fc1ccc(-n2cc(-c3ccccc3)c3c(N4CCOCC4)ncnc32)cc1,.,.,.,.,.,.
CC(NCCN(C)C)C(=O)C12CC3CC(CC(C3)C1)C2 (configuration not stated),.,.,.,.,.,.
FC(F)Sc1ccc(NC(=S)NCC2CCCCC2)cc1,.,.,.,/,.,-5.1
C/C(=N\NC(=O)c1cccc([N+](=O)[O-])c1)c1cccs1,13,.,.,.,.,.
O=C(CN(C(=O)c1csnn1)c1cccc(F)c1)NCc1ccc2c(c1)OCO2,.,.,.,.,.,.
CCOc1ccccc1C1NC(=O)CCC1[N+](=O)[O-] (configuration not stated),.,.,.,.,.,.
COc1cc(-c2csc(N3CCOCC3)n2)cc(OC)c1OC,.,.,.,/,.,.
Oc1ccc(Nc2nnc(-c3ccc(O)cc3)c3ccccc23)cc1,.,.,.,.,.,.
O=C(NCCO)Nc1ccc2nc(-c3ccco3)c(-c3ccco3)nc2c1,.,/,/,.,28,.
CCCCN(CCO)c1ncnc2sc(-c3ccccc3)cc12,.,.,.,/,.,.
COc1ccccc1NC(=O)CSc1nnnn1-c1ccc(C(=O)O)cc1,.,.,.,.,.,.
COc1cc(/C=C(\C#N)c2nc(-c3cc4ccccc4oc3=O)cs2)ccc1O,.,.,.,.,.,-9.2
Cc1ccc(NC(=S)N(Cc2ccc(Cl)cc2)Cc2ccc(C(=O)O)cc2)cc1Cl,.,.,.,.,.,.
COC(=O)COc1ccc2c(c1)O/C(=C\c1cccc([N+](=O)[O-])c1)C2=O,.,.,.,.,.,.
Cc1c(CC(=O)O)c(=O)oc2cc(OCc3ccc(Br)cc3)ccc12,.,.,.,/,.,.
CCS(=O)(=O)n1nc(-c2ccccc2)nc1SC,.,.,.,.,.,.
CC(=O)NC1C(Oc2cccc(C)c2)OC2COC(c3ccco3)OC2C1O (configuration not stated),.,.,-7.3,.,.,.
O=C(Nc1cccnc1)c1ccc2nc(-c3ccccc3)c(-c3ccccc3)nc2c1,.,.,-9.8,.,.,.
Cc1ccc(C)c(N2C(=N)S/C(=C\c3ccc(-c4ccccc4C(=O)O)o3)C2=O)c1,12,.,.,.,.,.
Cc1cc(=O)oc2cc(OCC(=O)OCC(=O)Nc3c(C)n(C)n(-c4ccccc4)c3=O)ccc12,.,.,.,.,.,-8.8
